Assay [1] deals with A549. As to the kind of experiment: Cytotoxicity against human A549 cells assessed as growth inhibition after 48 hrs by MTT assay. To be noted: for IC50: A549, 48 h. The assay is classed as functional, cell-based. In short, it runs like this:
(§1)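 Dose-response MTT assay, 48 h exposure. Compounds run at multiple concentrations; IC50 taken as the concentration giving 50% growth inhibition. HEK-293T (human embryonic kidney cells transformed with adenovirus 5 DNA and SV40 large T-antigen) served as the normal-cell model.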
On the technique in general: Tetrazolium assays rely on reduction of a dye to a coloured formazan, in cell work by metabolically active cells.

For assay [2], the target named is Induced myeloid leukemia cell differentiation protein Mcl-1 (Homo sapiens) (UniProt Q07820). As to the kind of experiment: Inhibition of mouse/human MCL1 expressed in Escherichia coli BL21 at 1 uM to 50 uM using FAM-labeled Bid-BH3 as tracer by fluorescence polarization assay.
For assay [3], the system named is HeLa. Kind of assay: Induction of apoptosis in human HeLa cells at 20 uM after 24 hrs using PI staining by flow cytometry relative to control. The assay is classed as functional. In general terms: A flow cytometer gives signals particle by particle.
Assay [4] relates to A549. As to the kind of experiment: Cytotoxicity against human A549 cells assessed as growth inhibition at 20 uM after 48 hrs by MTT assay. It counts as functional. To be noted: for inhibition of growth at 20 µM: A549, 48 h, read-out: GI. In short, it runs like this:
(§2)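 Single-concentration screen at 20 µM. Cell growth inhibition read by standard MTT assay after 48 h treatment and expressed as inhibition ratio.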

Assay [5] concerns HeLa. Kind of assay: Cytotoxicity against human HeLa cells assessed as growth inhibition after 48 hrs by MTT assay. The assay is classed as functional, cell-based. The method in brief: as §1
Assay [6] concerns MDA-MB-231. Kind of assay: Cytotoxicity against human MDA-MB-231 cells assessed as growth inhibition after 48 hrs by MTT assay. It counts as functional, cell-based. To be noted: for IC50: MDA-MB-231, 48 h. The method in brief:
as §1

Assay [7] concerns HeLa. As to the kind of experiment: Cytotoxicity against human HeLa cells assessed as growth inhibition at 20 uM after 48 hrs by MTT assay. It counts as functional. Conditions: for inhibition of growth at 20 µM: read-out: GI. The method in brief: as §2
The subject of another assay is HEK-293T. Kind of assay: Cytotoxicity against human HEK293T cells assessed as growth inhibition after 48 hrs by MTT assay. It counts as cell-based. In short, it runs like this: as §1
Assay [8] deals with MDA-MB-231. Kind of assay: Cytotoxicity against human MDA-MB-231 cells assessed as growth inhibition at 20 uM after 48 hrs by MTT assay. It counts as functional. To be noted: for inhibition of growth at 20 µM: MDA-MB-231, 48 h, read-out: GI. The method in brief:
as §2

The subject of assay [9] is HeLa. Kind of assay: Induction of apoptosis in human HeLa cells assessed as increase in level of cleaved caspase-3 at 20 uM after 12 hrs by immunoblotting. The assay is classed as functional, cell-based. For orientation: In western blotting, separated proteins are transferred to a membrane and probed.
Assay [10] has as its system HeLa. Kind of assay: Induction of apoptosis in human HeLa cells assessed as increase in level of cleaved PARP at 20 uM after 12 hrs by immunoblotting. The assay is classed as functional, cell-based.
For assay [11], the system named is HeLa. Kind of assay: Induction of apoptosis in human HeLa cells assessed as sub-diploid DNA content at 20 uM after 24 hrs using PI staining by flow cytometry (reference value: 6%). The assay is classed as functional.
The target in assay [12] is Induced myeloid leukemia cell differentiation protein Mcl-1 (Homo sapiens) (UniProt Q07820). As to the kind of experiment: Inhibition of mouse/human MCL1 expressed in Escherichia coli BL21 at 50 uM using FAM-labeled Bid-BH3 as tracer by fluorescence polarization assay.

These results are taken from ChEMBL document CHEMBL1909506, “Synthesis and anti-tumor activities of N'-benzylidene-2-(4-oxothieno[2,3-d]pyrimidin-3(4H)-yl)acetohydrazone derivatives” (Bioorg Med Chem Lett, 2011).

In general, IC50 refers to the concentration that inhibits the measured activity by half. As a reminder, the inhibition is the percentage by which the read-out fell short of the control.

The source made the active and inactive calls. The rule behind the calls is not given here.

In the case of `O=C(Cn1cnc2scc(-c3ccccc3)c2c1=O)N/N=C/c1ccc(Cl)c([N+](=O)[O-])c1`, the “growth inhibition (GI)” value with A549 [1], in the assay with HeLa [5] and in the assay on MDA-MB-231 [6] was “Dose-dependent effect” throughout. Further, the IC50 in the assay on A549 [1] is 16 µM; with HeLa [5], 11 µM; in the assay on MDA-MB-231 [6] it was 20 µM; in the assay on HEK-293T, > 50 µM. Moreover, the inhibition result in assay [2] is “inactive”. Moreover, the Activity in the assay on HeLa [3] was determined as 8%. Moreover, the inhibition of growth at 20 µM is 66% in the assay on A549 [4], 64% with HeLa [7] and 29% in the assay on MDA-MB-231 [8].
For the compound `O=C(Cn1cnc2scc(-c3ccc4ccccc4c3)c2c1=O)N/N=C/c1ccc(Cl)c([N+](=O)[O-])c1`, the “growth inhibition (GI)” value with A549 [1], in the assay on HeLa [5] and in the assay on MDA-MB-231 [6] was “Dose-dependent effect” in each case. For the same compound, the half-inhibitory concentration (IC50) in the assay on A549 [1] was 13 µM; in the assay on HeLa [5], 24 µM; in the assay with MDA-MB-231 [6], 20 µM; with HEK-293T, > 50 µM. Also, the result in the assay with HeLa [9] and with HeLa [10] was Active. Also, in assay [2], the inhibition entry was “inactive”. Besides, the results for the inhibition of growth at 20 µM with A549 [4], with HeLa [7] and in the assay with MDA-MB-231 [8] were 69%, 69% and 55%, respectively. Also, in the assay with HeLa [11], the Activity is 20%.
Take `O=C(Cn1cnc2scc(-c3ccc4ccccc4c3)c2c1=O)N/N=C/c1ccc(O)c(O)c1`: the inhibition in [12] was 40%. The inhibition entry in [2] is “inactive”. Further, the “growth inhibition (GI)” value with A549 [4], with HeLa [7] and with MDA-MB-231 [8] was “inactive” each time.
With `O=C(Cn1cnc2sc3c(c2c1=O)CCCC3)N/N=C/c1ccccc1O`, the IC50 was > 50 µM in the assay with A549 [1], 40 µM in the assay with HeLa [5], 16 µM in the assay on MDA-MB-231 [6] and > 50 µM with HEK-293T. The inhibition entry in assay [2] was “inactive”. For the same compound, the inhibition of growth at 20 µM in the assay with A549 [4] came to 18%; in the assay on HeLa [7], 34%; with MDA-MB-231 [8], 29%.
Consider `O=C(Cn1cnc2scc(-c3ccc(Cl)cc3)c2c1=O)N/N=C/c1ccc(Cl)c([N+](=O)[O-])c1`, for which the “growth inhibition (GI)” value with A549 [1], with HeLa [5] and with MDA-MB-231 [6] was “Dose-dependent effect” throughout. Besides, the IC50 with A549 [1] is 20 µM; in the assay with HeLa [5] it was 11 µM; in the assay on MDA-MB-231 [6], 32 µM; with HEK-293T it was > 50 µM. In addition, the outcome with HeLa [9] and in the assay with HeLa [10] was Active. The inhibition result in assay [2] was “inactive”. For the same compound, the figures for the inhibition of growth at 20 µM in the assay with A549 [4], in the assay on HeLa [7] and in the assay with MDA-MB-231 [8] were 58%, 74% and 78%, respectively. Besides, in the assay with HeLa [11], the Activity is on record as 22%.
As for `N#Cc1ccc(/C=N/NC(=O)Cn2cnc3scc(-c4ccc5ccccc5c4)c3c2=O)cc1`, the inhibition entry in assay [2] was “inactive”. The “growth inhibition (GI)” value in the assay with A549 [4], with HeLa [7] and with MDA-MB-231 [8] was “inactive” throughout.
For the compound `O=C(Cn1cnc2scc(-c3ccc4ccccc4c3)c2c1=O)N/N=C/c1ccccc1O`, the inhibition entry in assay [2] is “inactive”. Further, the inhibition of growth at 20 µM stood at 44% in the assay with A549 [4], 22% with HeLa [7] and 36% with MDA-MB-231 [8].
On to `O=C(Cn1cnc2scc(-c3ccccc3)c2c1=O)N/N=C/c1ccccc1O`, for which, in assay [2], the inhibition result was “inactive”. The results for the inhibition of growth at 20 µM in the assay on A549 [4], in the assay on HeLa [7] and in the assay on MDA-MB-231 [8] were 26%, 31% and 30%, respectively.
In the case of `O=C(Cn1cnc2sc3c(c2c1=O)CCCCC3)N/N=C/c1ccc(Cl)c([N+](=O)[O-])c1`, the IC50 with A549 [1] is > 50 µM; with HeLa [5] it was 6 µM; in the assay on MDA-MB-231 [6] it was 23 µM; in the assay on HEK-293T, > 50 µM. Besides, the inhibition result in [2] was “inactive”. In the assay with HeLa [3], the Activity amounted to 6%. Moreover, the “growth inhibition (GI)” value with A549 [4] is “inactive”. Further, the inhibition of growth at 20 µM in the assay with HeLa [7] is 96%; with MDA-MB-231 [8] it was 66%.
Take `Cc1csc2ncn(CC(=O)N/N=C/c3ccc(C#N)cc3)c(=O)c12`: the inhibition result in assay [2] is “inactive”. The “growth inhibition (GI)” value in the assay with A549 [4], with HeLa [7] and in the assay on MDA-MB-231 [8] was “inactive” throughout.
As to `Cc1cc(-c2csc3ncn(CC(=O)N/N=C/c4ccc(Cl)c(F)c4)c(=O)c23)ccc1Cl`, the “growth inhibition (GI)” value with A549 [1], in the assay on HeLa [5] and in the assay with MDA-MB-231 [6] was “Dose-dependent effect” throughout. Moreover, the IC50 is 17 µM with A549 [1], 15 µM in the assay on HeLa [5], 16 µM in the assay on MDA-MB-231 [6] and > 50 µM in the assay on HEK-293T. The outcome in the assay with HeLa [9] and in the assay on HeLa [10] was Active. This compound also had an inhibition in [12] of 40%. The inhibition result in assay [2] was “inactive”. Further, the inhibition of growth at 20 µM in the assay on A549 [4] was found to be 51%; with HeLa [7], 52%; in the assay with MDA-MB-231 [8] it was 74%. Besides, the Activity in the assay on HeLa [11] came to 27%.
Regarding `O=C(Cn1cnc2sc3c(c2c1=O)CCCC3)N/N=C/c1ccc(C(F)(F)F)cc1`, the inhibition result in assay [2] was “inactive”. Besides, the inhibition of growth at 20 µM in the assay on A549 [4] was found to be 23%; in the assay on HeLa [7], 34%; with MDA-MB-231 [8], 30%.
`Cc1csc2ncn(CC(=O)N/N=C/c3ccccc3O)c(=O)c12` gave an inhibition in [12] of 40%. In assay [2], the inhibition entry is “inactive”. Moreover, the “growth inhibition (GI)” value in the assay with A549 [4] and in the assay with HeLa [7] was “inactive” in each case. Further, the inhibition of growth at 20 µM in the assay on MDA-MB-231 [8] is 30%.
